ChEMBL document CHEMBL1123370, “Design and synthesis of conformationally constrained somatostatin analogues with high potency and specificity for mu opioid receptors” (J Med Chem, 1986)

Key:
[1] = molecular target: Delta-type opioid receptor (Rattus norvegicus, UniProt P33533); assay: Inhibition of [3H]-DPDPE binding to Opioid receptor delta 1 of rat brain membranes; type: cell membranes, Membrane
In short: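 Rat brain membranes were prepared as a sucrose homogenate, spun at 1000g, and washed twice in 50 mM Tris-HCl pH 7.4 with 5 mM MgCl2, BSA 2 mg/mL and bacitracin 20 µg/mL. They were incubated with [3H]DPDPE and at least 10 freshly prepared peptide concentrations for 180 min at 25 °C. Bound ligand was separated by rapid filtration on PEI-pretreated GF/B filters.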

[2] = molecular target: Mu-type opioid receptor (Rattus norvegicus, UniProt P33535); assay: Inhibition of binding of [3H]-naloxone to Opioid receptor mu 1 of rat brain membranes; type: cell membranes, Membrane
Chain of Mu-type opioid receptor (P33535 whole entry): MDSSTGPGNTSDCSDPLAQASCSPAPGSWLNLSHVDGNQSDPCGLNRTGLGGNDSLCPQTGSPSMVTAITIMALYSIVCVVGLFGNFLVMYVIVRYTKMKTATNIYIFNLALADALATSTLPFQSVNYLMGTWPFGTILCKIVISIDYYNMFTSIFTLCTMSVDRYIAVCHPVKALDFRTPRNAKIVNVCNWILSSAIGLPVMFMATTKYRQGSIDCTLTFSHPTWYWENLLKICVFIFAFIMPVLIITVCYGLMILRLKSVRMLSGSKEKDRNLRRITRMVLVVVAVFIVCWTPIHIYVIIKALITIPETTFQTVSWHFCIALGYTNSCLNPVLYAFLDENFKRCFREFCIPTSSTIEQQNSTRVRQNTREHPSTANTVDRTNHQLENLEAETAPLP
In short: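 The [3H]naloxone (1 nM) displacement used washed Sprague-Dawley rat brain membranes in 50 mM Tris-HCl pH 7.4 containing MgCl2 5 mM, BSA and bacitracin. Incubation ran 120 min at 25 °C across ≥10 analogue concentrations. Binding was terminated by filtration through GF/B filters soaked in 0.1% polyethylenimine. IC50 is mean ± SD of at least three duplicate runs.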

[3] = organism: Rattus norvegicus; assay: Compound was evaluated for the inhibition of binding of [125I]CGP23996 to rat brain membranes; set-up: species or system Membrane
In short: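 Whole brains from adult Sprague-Dawley rats (150–200 g) were homogenized 10% w/v in 0.32 M sucrose, spun at 1000g for 10 min, and resuspended in 50 mM Tris-HCl pH 7.4 with 5 mM MgCl2, BSA 2 mg/mL and bacitracin 20 µg/mL (done twice). Membranes were incubated with 0.2 nM [125I]CGP23,996 and ≥10 analogue concentrations for 120 min at 25 °C. Filtration was through 0.1% PEI-treated GF/B filters.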

[4] = molecular target: Opioid receptors; mu & delta (Rattus norvegicus) (UniProt P33533+P33535); assay: Ratio of receptor binding inhibitory concentrations against mu and delta opioid receptors from rat brain as IC50 (vs [3H]-DPDPE) / IC50 (vs [3H]naloxone)
Chain of Opioid receptors; mu & delta (Rattus norvegicus) (P33533 whole entry, looked up): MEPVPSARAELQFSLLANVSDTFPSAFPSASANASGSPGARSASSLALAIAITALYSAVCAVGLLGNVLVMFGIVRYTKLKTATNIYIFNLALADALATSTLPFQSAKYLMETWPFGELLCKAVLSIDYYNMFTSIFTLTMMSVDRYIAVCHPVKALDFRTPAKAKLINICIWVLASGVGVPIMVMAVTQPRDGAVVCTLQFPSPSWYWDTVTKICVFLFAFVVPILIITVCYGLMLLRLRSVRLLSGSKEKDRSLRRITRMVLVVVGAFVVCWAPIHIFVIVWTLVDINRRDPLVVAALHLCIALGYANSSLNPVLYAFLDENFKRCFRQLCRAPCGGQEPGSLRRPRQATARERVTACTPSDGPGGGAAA
Chain of Opioid receptors; mu & delta (Rattus norvegicus) (P33535 whole entry, looked up): as the sequence (P33535 whole entry) above
In short: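 The ratio is IC50 against [3H]DPDPE (rat brain membranes, 180 min, 25 °C) divided by IC50 against 1 nM [3H]naloxone (120 min, 25 °C). Both assays used Tris-HCl pH 7.4 buffer with MgCl2, BSA and bacitracin, and filtration on PEI-treated GF/B filters.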

[5] = Ratio of receptor binding inhibitory concentrations against somatostatin receptors and mu opioid receptors from rat brain […] / IC50(vs [3H]naloxone)

Chain of Delta-type opioid receptor (P33533 whole entry): as the sequence (P33533 whole entry, looked up) above

## CCCC[C@@H]1NC(=O)[C@@H](Cc2c[nH]c3ccccc23)NC(=O)[C@H](Cc2ccc(O)cc2)NC(=O)[C@@H](NC(=O)[C@H](N)Cc2ccccc2)CSSC(C)(C)[C@@H](C(=O)N[C@H](C(N)=O)[C@@H](C)O)NC(=O)[C@H]([C@@H](C)O)NC1=O
[1]
  IC50: 5.6 µM
[2]
  IC50: 0.0096 µM

## C[C@@H](O)[C@H](NC(=O)[C@H]1NC(=O)[C@H]([C@@H](C)O)NC(=O)[C@H](CCCCN)NC(=O)[C@@H](Cc2c[nH]c3ccccc23)NC(=O)[C@H](Cc2ccc(O)cc2)NC(=O)[C@@H](NC(=O)[C@H](N)Cc2ccccc2)CSSC1(C)C)C(N)=O
[1]
  IC50: 8.4 µM
[2]
  IC50: 0.0037 µM
[3]
  IC50: 0.69 µM

## C[C@@H](O)[C@H](NC(=O)[C@H]1NC(=O)[C@H]([C@@H](C)O)NC(=O)[C@H](CCCN)NC(=O)[C@@H](Cc2c[nH]c3ccccc23)NC(=O)[C@H](Cc2ccc(O)cc2)NC(=O)[C@@H](NC(=O)[C@H](N)Cc2ccccc2)CSSC1(C)C)C(N)=O
[1]
  IC50: 13.5 µM
[3]
  IC50: 24.3 µM

## C[C@@H](O)[C@H](NC(=O)[C@@H]1NC(=O)[C@@H]([C@@H](C)O)NC(=O)[C@H](CCCCN)NC(=O)[C@@H](Cc2c[nH]c3ccccc23)NC(=O)[C@H](Cc2ccc(O)cc2)NC(=O)[C@@H](NC(=O)[C@H](N)c2ccccc2)CSSC1(C)C)C(N)=O
[4]
  Ratio: 8
[5]
  Ratio: 6.6

## C[C@@H](O)[C@H](NC(=O)[C@H]1NC(=O)[C@H]([C@@H](C)O)NC(=O)[C@H](CCCCN)NC(=O)[C@@H](Cc2c[nH]c3ccccc23)NC(=O)[C@H](Cc2ccc(O)cc2)NC(=O)[C@@H](NC(=O)[C@H](N)c2ccccc2)CSSC1(C)C)C(N)=O
[1]
  IC50: 2.8 µM
[2]
  IC50: 0.35 µM
[3]
  IC50: 2.3 µM

## C[C@@H](O)[C@H](NC(=O)[C@@H]1CSSC(C)(C)[C@H](NC(=O)[C@H](N)c2ccccc2)C(=O)N[C@@H](Cc2ccccc2)C(=O)N[C@H](Cc2c[nH]c3ccccc23)C(=O)N[C@@H](CCCCN)C(=O)N[C@@H]([C@@H](C)O)C(=O)N1)C(=O)O
[1]
  IC50: 32 µM
[2]
  IC50: 2.1 µM
[3]
  IC50: 0.947 µM

## CC(C)[C@@H]1NC(=O)[C@H](CCCCN)NC(=O)[C@@H](Cc2c[nH]c3ccccc23)NC(=O)[C@H](Cc2ccc(O)cc2)NC(=O)[C@@H](NC(=O)[C@H](N)Cc2ccccc2)CSSC(C)(C)[C@@H](C(=O)NC(C(N)=O)[C@@H](C)O)NC1=O (stereo in doubt)
[1]
  IC50: 2 µM
[2]
  IC50: 0.0055 µM

## C[C@@H](O)[C@H](NC(=O)[C@H]1CSSC[C@H](NC(=O)[C@H](N)Cc2ccc(O)cc2)C(=O)N[C@@H](Cc2ccc(O)cc2)C(=O)N[C@H](Cc2c[nH]c3ccccc23)C(=O)N[C@@H](CCCCN)C(=O)N[C@H]([C@@H](C)O)C(=O)N1)C(=O)O
[4]
  Ratio: 3
[5]
  Ratio: 2

## C[C@@H](O)[C@H](NC(=O)[C@@H]1NC(=O)[C@@H]([C@@H](C)O)NC(=O)[C@H](CCCN=C(N)N)NC(=O)[C@@H](Cc2c[nH]c3ccccc23)NC(=O)[C@H](Cc2ccc(O)cc2)NC(=O)[C@@H](NC(=O)[C@H](N)Cc2ccccc2)CSSC1(C)C)C(N)=O
[4]
  Ratio: 1300
[5]
  Ratio: 4090

## C[C@@H](O)[C@H](NC(=O)[C@@H]1NC(=O)CNC(=O)[C@H](CCCCN)NC(=O)[C@@H](Cc2c[nH]c3ccccc23)NC(=O)[C@H](Cc2ccc(O)cc2)NC(=O)[C@@H](NC(=O)[C@H](N)Cc2ccccc2)CSSC1(C)C)C(N)=O
[4]
  Ratio: 110
[5]
  Ratio: 25

## C[C@@H](O)[C@H](NC(=O)[C@H]1CSSC(C)(C)[C@H](NC(=O)[C@H](N)c2ccccc2)C(=O)N[C@@H](Cc2ccccc2)C(=O)N[C@H](Cc2c[nH]c3ccccc23)C(=O)N[C@@H](CCCCN)C(=O)N[C@H]([C@@H](C)O)C(=O)N1)C(=O)O
[4]
  Ratio: 15
[5]
  Ratio: 0.45

## C[C@@H](O)[C@H](NC(=O)[C@@H]1NC(=O)[C@@H]([C@@H](C)O)NC(=O)[C@H](CCCCN)NC(=O)[C@@H](Cc2c[nH]c3ccccc23)NC(=O)[C@H](Cc2ccc(O)cc2)NC(=O)[C@@H](NC(=O)[C@H](N)Cc2ccccc2)CSSC1(C)C)C(N)=O
[4]
  Ratio: 2250
[5]
  Ratio: 187

## C[C@@H](O)[C@H](NC(=O)[C@@H]1NC(=O)[C@@H]([C@@H](C)O)NC(=O)[C@H](CCCCN)NC(=O)[C@H](Cc2c[nH]c3ccccc23)NC(=O)[C@H](Cc2ccc(O)cc2)NC(=O)[C@@H](NC(=O)[C@H](N)Cc2ccccc2)CSSC1(C)C)C(N)=O
[4]
  Ratio: > 52
[5]
  Ratio: 0.55

## C[C@H](N)C(=O)NCC(=O)N[C@H]1CSSC[C@@H](C(=O)O)NC(=O)[C@H](CO)NC(=O)[C@H]([C@@H](C)O)NC(=O)[C@H](Cc2ccccc2)NC(=O)[C@H]([C@@H](C)O)NC(=O)[C@H](CCCCN)NC(=O)[C@H](Cc2c[nH]c3ccccc23)NC(=O)[C@H](Cc2ccccc2)NC(=O)[C@H](Cc2ccccc2)NC(=O)[C@H](CC(N)=O)NC(=O)[C@H](CCCCN)NC1=O
[5]
  Ratio: 0.0003

## CC(C)[C@H]1NC(=O)[C@H](CCCCN)NC(=O)[C@@H]([C@@H](C)O)NC(=O)[C@H](Cc2ccc(O)cc2)NC(=O)[C@@H](NC(=O)[C@H](N)Cc2ccccc2)CSSC(C)(C)[C@H](C(=O)N[C@H](C(N)=O)[C@@H](C)O)NC1=O
[4]
  Ratio: 360

## C[C@@H](O)[C@H](NC(=O)[C@H]1NC(=O)[C@H]([C@@H](C)O)NC(=O)[C@H](CCCN=C(N)N)NC(=O)[C@@H](Cc2c[nH]c3ccccc23)NC(=O)[C@H](Cc2ccc(O)cc2)NC(=O)[C@@H](NC(=O)[C@H](N)Cc2ccccc2)CSSC1(C)C)C(N)=O
[1]
  IC50: 4.5 µM
[2]
  IC50: 0.0035 µM
[3]
  IC50: 14.3 µM

## C[C@@H](O)[C@H](NC(=O)[C@H]1NC(=O)CNC(=O)[C@H](CCCCN)NC(=O)[C@@H](Cc2c[nH]c3ccccc23)NC(=O)[C@H](Cc2ccc(O)cc2)NC(=O)[C@@H](NC(=O)[C@H](N)Cc2ccccc2)CSSC1(C)C)C(N)=O
[1]
  IC50: 58 µM
[2]
  IC50: 0.539 µM
[3]
  IC50: 13.3 µM

## C[C@@H](O)[C@H](NC(=O)[C@H]1NC(=O)[C@H]([C@@H](C)O)NC(=O)[C@H](CCCCN)NC(=O)[C@H](Cc2c[nH]c3ccccc23)NC(=O)[C@H](Cc2ccc(O)cc2)NC(=O)[C@@H](NC(=O)[C@H](N)Cc2ccccc2)CSSC1(C)C)C(N)=O
[1]
  IC50: > 70 µM
[2]
  IC50: 1.35 µM
[3]
  IC50: 0.74 µM

## CCCC[C@@H]1NC(=O)[C@@H](Cc2c[nH]c3ccccc23)NC(=O)[C@H](Cc2ccc(O)cc2)NC(=O)[C@@H](NC(=O)[C@H](N)Cc2ccccc2)CSSC(C)(C)[C@H](C(=O)N[C@H](C(N)=O)[C@@H](C)O)NC(=O)[C@@H]([C@@H](C)O)NC1=O
[4]
  Ratio: 580

## C[C@@H](O)[C@H](NC(=O)[C@@H]1CSSC[C@H](NC(=O)[C@H](N)Cc2ccc(O)cc2)C(=O)N[C@@H](Cc2ccc(O)cc2)C(=O)N[C@H](Cc2c[nH]c3ccccc23)C(=O)N[C@@H](CCCCN)C(=O)N[C@@H]([C@@H](C)O)C(=O)N1)C(=O)O
[1]
  IC50: 27.5 µM
[2]
  IC50: 9.1 µM
[3]
  IC50: 18.5 µM
